# Test results published in ChEMBL document CHEMBL1250547, “Synthesis and evaluation of original amidoximes as antileishmanial agents” (Bioorg Med Chem, 2010).
# Key:
# THP-1 = experiment: Cytotoxicity against human THP1 cells after 72 hrs by flow cytometry; assay type: cell-based; details: THP-1, 72 h
# How it was run: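 Late log-phase THP1 monocytes in phenol red-free RPMI 1640 with 10% FCS, 2% L-glutamine, 1% penicillin-streptomycin; compound range in duplicate, DMSO final <0.5% v/v; 72 h at 37 °C, 6% CO2; propidium iodide staining, live cells counted by flow cytometry; doxorubicin, pentamidine and solvent controls; IC50 by non-linear regression, mean of three independent experiments.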
# Leishmania donovani = experiment: Antileishmanial activity against promastigotes of Leishmania donovani HOM/IN/01/2001 after 72 hrs by flow cytometry; assay type: functional, organism-based; details: HOM/IN/01/2001, 72 h
# How it was run: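 GFP-transfected late log-phase promastigotes in M199 with 10% FCS and 500 µg/mL G418, seeded at about 10⁵ parasites/mL; compounds in DMSO (final <0.5% v/v) over a concentration range in duplicate; 72 h at 27 °C; growth read by green fluorescence flow cytometry; DMSO and pentamidine controls; IC50 versus control by non-linear regression of dose-response curves.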
# [1] = Selectivity index, ratio of IC50 for human THP1 cells to IC50 for promastigotes of Leishmania donovani HOM/IN/01/2001; assay type: toxicity, cell-based, THP-1; details: read-out: Selectivity Index
IC50 (Leishmania donovani),Structure (SMILES),IC50 (THP-1),selectivity ratio [1]
39.1 µM,N/C(=N\O)c1ccc(Nc2ccc(S(=O)(=O)C3=C(c4ccc(/C(N)=N/O)cc4)OC(c4ccccc4)(c4ccccc4)C3)cc2)cc1,> 50 µM,> 1.3
> 50 µM,N/C(=N\O)c1ccc(Nc2ccc(C3=C(S(=O)(=O)c4ccc(/C(N)=N/O)cc4)CC(c4ccccc4)(c4ccccc4)O3)cc2)cc1,48.9 µM,< 1
> 50 µM,CC1(Cc2ccccc2)CC(S(=O)(=O)c2ccc(Nc3ccc(/C(N)=N/O)cc3)cc2)=C(c2ccc(/C(N)=N/O)cc2)O1 (centres undefined),47.6 µM,< 1
30.1 µM,CC1(Cc2ccccc2)CC(S(=O)(=O)c2ccc(/C(N)=N/O)cc2)=C(c2ccc(Nc3ccc(/C(N)=N/O)cc3)cc2)O1 (centres undefined),9.8 µM,0.3
> 50 µM,N/C(=N\O)c1ccc(C2=C(S(=O)(=O)c3ccc(Nc4cccc(/C(N)=N/O)c4)cc3)CC(c3ccccc3)(c3ccccc3)O2)cc1,> 50 µM,–
> 50 µM,N/C(=N\O)c1ccc(S(=O)(=O)C2=C(c3ccc(Nc4cccc(/C(N)=N/O)c4)cc3)OC(c3ccccc3)(c3ccccc3)C2)cc1,48.1 µM,< 1
> 50 µM,CC1(Cc2ccccc2)CC(S(=O)(=O)c2ccc(Nc3cccc(/C(N)=N/O)c3)cc2)=C(c2ccc(/C(N)=N/O)cc2)O1 (centres undefined),46.6 µM,< 1
> 50 µM,CC1(Cc2ccccc2)CC(S(=O)(=O)c2ccc(/C(N)=N/O)cc2)=C(c2ccc(Nc3cccc(/C(N)=N/O)c3)cc2)O1 (centres undefined),44 µM,< 0.9
39.1 µM,N/C(=N\O)c1ccc(C2=C(S(=O)(=O)c3ccc(Nc4ccccc4/C(N)=N/O)cc3)CC(c3ccccc3)(c3ccccc3)O2)cc1,> 50 µM,> 1.3
13.3 µM,N/C(=N\O)c1ccc(S(=O)(=O)C2=C(c3ccc(Nc4ccccc4/C(N)=N/O)cc3)OC(c3ccccc3)(c3ccccc3)C2)cc1,47.8 µM,3.6
48.3 µM,CC1(Cc2ccccc2)CC(S(=O)(=O)c2ccc(Nc3ccccc3/C(N)=N/O)cc2)=C(c2ccc(/C(N)=N/O)cc2)O1 (centres undefined),48.4 µM,1
8.8 µM,CC1(Cc2ccccc2)CC(S(=O)(=O)c2ccc(/C(N)=N/O)cc2)=C(c2ccc(Nc3ccccc3/C(N)=N/O)cc2)O1 (centres undefined),48.1 µM,5.5
50 µM,N/C(=N\O)c1ccc(/C=C/c2ccc(S(=O)(=O)C3=C(c4ccc(/C(N)=N/O)cc4)OC(c4ccccc4)(c4ccccc4)C3)cc2)cc1,> 10 µM,> 0.2
> 50 µM,N/C(=N\O)c1ccc(/C=C/c2ccc(C3=C(S(=O)(=O)c4ccc(/C(N)=N/O)cc4)CC(c4ccccc4)(c4ccccc4)O3)cc2)cc1,41.3 µM,< 0.9
> 50 µM,CC1(Cc2ccccc2)CC(S(=O)(=O)c2ccc(/C=C/c3ccc(/C(N)=N/O)cc3)cc2)=C(c2ccc(/C(N)=N/O)cc2)O1 (centres undefined),> 50 µM,–
17.1 µM,CC1(Cc2ccccc2)CC(S(=O)(=O)c2ccc(/C(N)=N/O)cc2)=C(c2ccc(/C=C/c3ccc(/C(N)=N/O)cc3)cc2)O1 (centres undefined),23.4 µM,1.4
8.3 µM,CC1(Cc2ccccc2)CC(S(=O)(=O)c2ccc(/C(N)=N/O)cc2)=C(c2ccccc2)O1 (centres undefined),54.7 µM,6.6
99.5 µM,CC1(Cc2ccccc2)CC(S(=O)(=O)c2ccc(/C(N)=N/O)cc2)=C(c2ccc(/C(N)=N/O)cc2)O1 (centres undefined),99.5 µM,1
> 125 µM,N/C(=N\O)c1ccc(C(=O)CS(=O)(=O)c2ccccc2)cc1,> 125 µM,–
> 125 µM,N/C(=N\O)c1ccc(S(=O)(=O)CC(=O)c2ccccc2)cc1,> 125 µM,–
> 125 µM,N/C(=N\O)c1ccc(C(=O)CS(=O)(=O)c2ccc(/C(N)=N/O)cc2)cc1,> 125 µM,–
20.6 µM,N/C(=N\O)c1ccc(C2=C(S(=O)(=O)c3ccccc3)CC(c3ccccc3)(c3ccccc3)O2)cc1,30.6 µM,1.5
17.6 µM,N/C(=N\O)c1ccc(S(=O)(=O)C2=C(c3ccccc3)OC(c3ccccc3)(c3ccccc3)C2)cc1,37.9 µM,2.1
74.3 µM,N/C(=N\O)c1ccc(C2=C(S(=O)(=O)c3ccc(/C(N)=N/O)cc3)CC(c3ccccc3)(c3ccccc3)O2)cc1,119 µM,1.6
30.3 µM,CC1(Cc2ccccc2)CC(S(=O)(=O)c2ccccc2)=C(c2ccc(/C(N)=N/O)cc2)O1 (centres undefined),94.6 µM,3.1
–,COc1cccc2c1C(=O)c1c(O)c3c(c(O)c1C2=O)C[C@@](O)(C(=O)CO)C[C@@H]3O[C@H]1C[C@H](N)[C@H](O)[C@H](C)O1 [DOXORUBICIN],0.008 µM,–
11.2 µM,N=C(N)c1ccc(OCCCCCOc2ccc(C(=N)N)cc2)cc1 [PENTAMIDINE],31.2 µM,2.8
